JMJD2C inh: inhibitors of GASC-1 histone demethylase, primary screen, biochemical, fluorescence, DELFIA europium; GST-JMJD2C(1-420) H3K9me3 demethylation; inhibition, % at 2.35 µM; 0.069% of 330,000 active;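 active = more than half of a compound's replicate wells show inhibition beyond 50%, single wells judged on their own value; inconclusive = some, but no more than half, of replicates pass 50% inhibition; inactive = no replicate passes 50% inhibition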;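 note: signal counts dimethyl H3K9 product captured on neutravidin plate; 0% = median of DMSO wells and 100% = 0.3 times that DMSO median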
Lipid droplet: inhibitors of hepatocyte lipid droplet formation, primary screen, imaging, high-throughput imaging, BODIPY stain. AML12 mouse hepatocytes, oleate lipid droplets. inhibition, % at 6.5 µM. 0.4% of 240,000 active;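 active = lipid droplet intensity inhibited by at least 50%, with more than 500 cells counted; inconclusive = wells with under 300 cells, treated as cytotoxic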
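Assay system: AML12 hepatocytes (mouse) / Also added: 100 µM oleic acid challenge / Times: overnight treatment with compound plus oleate / Detection: high-content imaging of BODIPY-stained droplets and DAPI nuclei / Evaluation: % inhibition of lipid droplet signal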
GRK2 inh: compounds blocking aptamer binding on GRK2 – biochemical, human GRK2, bead flow cytometry, HTS, primary screen; inhibition of aptamer binding, % at 10 µM; Beta-adrenergic receptor kinase 1 (Homo sapiens), P25098; AID 488847, 2010; FAM-aptamer displacement from GRK2; 0.59% of 330,000 active;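 active = inhibition of aptamer binding above 40%, roughly 3 SD of noise, on plates passing a quality check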;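 note: median bead fluorescence of bound FAM aptamer so fluorescent compounds give negative values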
VLA-4 inh: inhibition in human VLA-4 binding assay, primary screen, VLA-4 allosteric modulator project, MLPCN library, flow cytometry, VLA-4 expressing cells | Integrin alpha-4 (Homo sapiens), P13612 | ligand binding flow cytometry | inhibition, % (about 7 µM as worked out from the volumes in the protocol) | 0.2% of 330,000 active | AID 2557, 2010; in the data active = inhibition above about 50%
Target sequence (P13612 whole entry, looked up): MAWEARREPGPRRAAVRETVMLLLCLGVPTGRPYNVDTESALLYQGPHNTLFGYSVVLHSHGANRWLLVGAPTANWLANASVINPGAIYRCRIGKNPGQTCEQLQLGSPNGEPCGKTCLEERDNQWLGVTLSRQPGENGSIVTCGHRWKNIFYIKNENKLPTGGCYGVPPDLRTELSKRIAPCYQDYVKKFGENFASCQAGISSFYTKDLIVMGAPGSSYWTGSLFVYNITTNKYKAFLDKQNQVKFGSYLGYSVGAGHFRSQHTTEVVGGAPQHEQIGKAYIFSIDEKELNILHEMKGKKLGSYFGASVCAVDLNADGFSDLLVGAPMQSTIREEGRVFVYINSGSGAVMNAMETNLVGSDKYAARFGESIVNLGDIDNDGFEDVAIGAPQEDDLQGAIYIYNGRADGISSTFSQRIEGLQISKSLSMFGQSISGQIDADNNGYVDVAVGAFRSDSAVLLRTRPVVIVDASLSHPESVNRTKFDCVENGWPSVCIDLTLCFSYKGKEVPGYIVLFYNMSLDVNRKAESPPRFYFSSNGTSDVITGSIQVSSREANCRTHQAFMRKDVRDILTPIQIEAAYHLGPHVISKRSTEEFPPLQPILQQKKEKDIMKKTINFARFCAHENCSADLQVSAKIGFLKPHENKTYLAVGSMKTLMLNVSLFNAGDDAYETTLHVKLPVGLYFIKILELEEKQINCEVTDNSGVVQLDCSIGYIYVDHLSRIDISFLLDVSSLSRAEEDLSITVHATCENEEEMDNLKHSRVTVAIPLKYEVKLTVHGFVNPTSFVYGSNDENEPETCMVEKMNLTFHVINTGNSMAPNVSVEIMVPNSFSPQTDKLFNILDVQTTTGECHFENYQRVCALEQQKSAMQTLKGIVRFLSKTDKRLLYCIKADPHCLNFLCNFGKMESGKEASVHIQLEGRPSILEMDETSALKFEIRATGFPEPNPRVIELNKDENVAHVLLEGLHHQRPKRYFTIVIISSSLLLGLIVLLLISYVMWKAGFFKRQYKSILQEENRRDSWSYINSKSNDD
procasp3 activ: activators of human procaspase-3 D3A mutant, primary screen, biochemical, absorbance, PC-3 D3A mutant, single concentration. Caspase-3 (Homo sapiens), P42574. recombinant procaspase-3 D3A, Ac-DEVD-pNA absorbance 405 nm. activation, % at 8.5 µM. 0.11% of 330,000 active. AID 463141, 2010;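 active = activation above the mean of all tested compounds plus 3 SD, cut at about 21% in these data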;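 note: 0% = DMSO alone and 100% = DMSO wells spiked with extra 5 µM PC-3 D3A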
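Test system: Procaspase-3 D3A mutant, all three cleavage aspartates alanine | Dosing: Single dose, 8.5 µM nominal compound, 0.8% DMSO | Schedule: 1 h preincubation, 2 h reaction | Technique: 405 nm absorbance of p-nitroaniline, reads at 0 and 120 min | Repeats: One well per compound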
proCasp7 act: procaspase-7 activators, primary screen, counter-screen for procaspase-3 activator project, biochemical, absorbance, HTS, human | activation, % at 8.5 µM | Caspase-7 (Homo sapiens), P55210 | 0.093% of 330,000 active | recombinant procaspase-7, Ac-DEVD-pNA absorbance 405 nm; D23A/D198A/D206A triple mutant, cannot self-cleave; scale: DMSO 0, 5 µM enzyme 100;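 active = percent activation above the screen-wide mean plus 3 SD, cut at about 25% in these data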
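Replicates: singlicate. Assay system: Procaspase-7 triple mutant (PC-7 D3A). Signal: 405 nm absorbance of p-nitroaniline. Times: 1 h preincubation, 2 h reaction. Buffer or medium: Zinc-free HEPES pH 7.4 with 300 mM NaCl, 0.01% Triton X-100. Also added: DEVD-pNA substrate. Benchmarks: DMSO wells as 0%, DMSO with 5 µM added PC-7 as 100%.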
procasp7 triplic: procaspase-7 activators, counter-screen for procaspase-3 activator project, biochemical, absorbance, triplicate, human. AID 488941, 2010. recombinant procaspase-7, Ac-DEVD-pNA absorbance; asp23/198/206-to-Ala mutant, cannot self-cleave. 210 tested, under 10 active. activation, % at 8.5 µM. shares compounds with procasp3 activ;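 active = mean activation above a set limit taken from an earlier procaspase-7 screen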;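 note: 0% = DMSO wells and 100% = DMSO plus 5 µM procaspase-7 enzyme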
proCasp3 confirm: activators of human procaspase-3 D3A mutant, confirmation, biochemical, absorbance, PC-3 D3A mutant, triplicate; shares compounds with procasp3 activ; recombinant PC-3 D3A, Ac-DEVD-pNA absorbance 405 nm; 100% is higher-enzyme control; activation, % at 8.5 µM; 10% of 210 active; AID 488954, 2010;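 active = mean activation above a set limit carried over from the earlier primary screen, cut at about 22% in these data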
GRK2 CP1: GRK2 aptamer-displacing inhibitors, retest, confirmation, biochemical, cherry pick 1, bead flow cytometry | shares compounds with GRK2 inh | bead-bound GRK2, FAM-aptamer displacement | aptamer displacement, % at 10 µM | 4% of 2,000 active | AID 504451, 2011;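 active = aptamer displacement above 40%, near three times the noise of non-fluorescent compounds, on plates passing quality checks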;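 note: negative values mostly reflect intrinsic compound fluorescence rather than true enhancement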
Aptamer quench SP: quenches fluorescent RNA aptamer, GRK2 hit artifact; shares compounds with GRK2 inh; Carboxyfluorescein RNA aptamer on beads, flow cytometry quenching; stronger effect = lower value; fluorescence response (% of DMSO), % at 10 µM; 2,000 tested, under 10 active;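 active = compounds that quench the bead-bound fluorescent RNA probe, cutting fluorescence to under half of the solvent control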;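 note: counterscreen run without GRK2 so only probe quenching by compound is measured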
Active calls of the source: *; ? = inconclusive; / = no result shown. A selection: hits, their analogues and other compounds. The true share with any hit is near 1.3%.

SMILES	JMJD2C inh	Lipid droplet	GRK2 inh	VLA-4 inh	procasp3 activ	proCasp7 act	procasp7 triplic	proCasp3 confirm	others
CCCN1CCN(C(=O)CCNC(=O)Cn2cnc3ccccc3c2=O)CC1	1	17	0	20	5	7	/	/
COc1ccc2cc(S(=O)(=O)NCCCN3CCOCC3)ccc2c1	1	2	0	5	22*	-4	2	6
O=c1c2ccccc2c(-c2ccccc2)nn1-c1cc(Cl)cc(Cl)c1	0	-8	0	6	22*	3	3	6
Cc1ccc(-c2cn(-c3ccccc3)c(SCC(=O)NC3CCS(=O)(=O)C3)n2)cc1C (stereo unspecified)	-9	-40	0	5	-7	-6	/	/
CC(=O)c1ccc(-c2cccs2)s1	-2	0	0	3	29*	24	-20	-13
COCCNc1ncnc2c1cnn2Cc1ccccc1Cl	8	8	4	-1	23*	1	2	1
CCC(C)NC(=O)CNC(=O)c1nn(-c2ccc(OC)c(Cl)c2)c(=O)c2ccccc12 (stereo unspecified)	3	4	0	11	22*	3	3	3	GRK2 CP1=-3;Aptamer quench SP=101
COc1ccccc1C(CNC(=O)c1ccc(S(=O)(=O)NCc2ccco2)cc1)N(C)C (stereo unspecified)	3	-13	0	9	6	-5	/	/
COc1ccc(Cl)cc1NC(=O)CN(C)C(=O)Cc1ccsc1	8	/	1	22	2	-1	/	/
CN1CCN(C(=O)C2CCC(CNS(=O)(=O)c3cccc4cccnc34)CC2)CC1 (stereo unspecified)	27	/	1	-2	13	-1	/	/
Cc1ccc(S(=O)(=O)N(Cc2cccc(C)c2)C(=O)N2CCN(C)CC2)cc1	?	/	2	2	8	3	/	/
O=C1C2C(c3ccccc3)=NN(c3ccccc3)C2C(=O)N1c1ccccc1 (stereo unspecified)	13	4	0	-3	23*	25	36*	47*
CCN(CC)S(=O)(=O)c1ccc2c(c1)c(=O)c(C(=O)N1CCOCC1)cn2C	-5	14	0	1	46*	7	3	1
Cc1nnc2ccc(-c3cccc(NS(C)(=O)=O)c3)nn12	4	-4	4	-1	-10	-10	/	/
CCCCN(C(=O)c1ccc([N+](=O)[O-])o1)c1c(N)n(CCCC)c(=O)[nH]c1=O	-9	/	2	10	6	4	/	/
O=C(CCc1nc2ccccc2c(=O)[nH]1)Nc1nnc(SCc2ccccc2F)s1	-7	/	0	15	5	7	/	/
Cc1cccn2c(=O)c3cc(C(=O)NCCc4ccccc4)sc3nc12	-9	5	0	-1	31*	5	-19	-14
O=C(CSc1nnc(CCc2ccccc2)n1-c1ccc(Cl)cc1)NCc1ccccc1	1	0	0	-2	14	4	/	/
CC(NC(=O)c1cc2cc([N+](=O)[O-])ccc2oc1=O)C1CCCO1 (stereo unspecified)	-8	1	2	12	22*	21	21	32*
Cc1c(O)ccc2c(CN3CCN(C/C=C/c4ccccc4)CC3)cc(=O)oc12	0	29	2	5	24*	23	-20	-15
CCOCCCNC(=O)c1ccc(N(C)S(=O)(=O)c2ccc(OC)cc2)cc1	-3	0	1	17	22*	-3	1	5
C[C@H](NC(=O)c1nc[nH]c1C(=O)N1CCN(c2ccccc2)CC1)c1ccccc1	6	/	1	0	1	-6	/	/
O=C(CN1C(=O)/C(=C\c2ccccc2Br)Oc2ccccc21)NCCCN1CCOCC1	-35	-1	1	7	32*	25	-18	-13
Cc1ccc(C)c(N(CC(=O)Nc2ccc(-c3nc4ccc(C)cc4s3)cc2)S(C)(=O)=O)c1	4	0	0	5	24*	24	17	23*
COc1ccc(OCC(=O)Nc2ccccc2OC)cc1	-12	/	6	0	-3	0	/	/
SMILES	JMJD2C inh	Lipid droplet	GRK2 inh	VLA-4 inh	procasp3 activ	proCasp7 act	procasp7 triplic	proCasp3 confirm	others
CCOc1ccc(NS(=O)(=O)c2ccc3c(c2)N(C(C)=O)CCS3)cc1	1	-10	0	-5	-8	-4	/	/
Cc1cc2nn(-c3cccc4ccccc34)nc2cc1N	16	-4	0	3	22*	5	5	24*
COc1cc(N)c(Cl)cc1C(=O)OCC(=O)Nc1ccc(N2CCOCC2)cc1	3	/	0	-14	3	2	/	/
Cc1ccccc1C(=O)N1CCC(C(=O)Nc2nc3ccc(F)cc3s2)CC1	7	/	2	17	23*	3	3	7
CC(=O)N(Cc1ccccc1)Cc1nc2sc(C)c(C)c2c(=O)[nH]1	-9	-9	4	2	-7	-3	/	/
Cc1ccc(S(=O)(=O)Oc2ccc(/C=C(/NC(=O)c3ccccc3)C(=O)O)cc2)cc1	-16	4	5	14	57*	0	3	4

Assay outcomes: PubChem, several laboratories
